LEDGF integ inh – blockers of LEDGF/p75-dependent integrase strand transfer – biochemical, TR-FRET, high throughput, primary screen; inhibition, % at 3.7 µM; TR-FRET IN-LEDGF/p75 DNA integration, Eu/Cy5; HIV-1 integrase (with human LEDGF/p75); 370,000 compounds, 0.64% hits;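 active = inhibition above the screen-wide mean plus 3 SD, cut at about 13% in these data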;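 also: signal is the Cy5 over europium emission ratio at 671 and 618 nm; 0% = plate median of compound wells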
TDP2 inh – human TDP2 enzyme inhibitors, primary screen, biochemical, epi absorbance, recombinant enzyme; T5PNP hydrolysis, p-nitrophenol absorbance 415 nm; inhibition, % at 12.8 µM; 370,000 compounds, 0.34% hits; AID 720702, 2013;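 active = inhibition above the mean of all tested compounds plus 3 SD, set per campaign, cut at about 25% in these data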;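 also: 0% = DMSO with enzyme and 100% = buffer with substrate but no TDP2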
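System – recombinant human TDP2 · Amount – 120 nM TDP2 per well · Buffer or medium – Mg2+-containing Tris-HCl buffer, pH 7.5 · Reagent – T5PNP substrate, 5 mM · Dosing – 12.8 µM single point, 1% DMSO · Incubation – 2 h at 37 °C · Measured by – epi absorbance · Read-out basis – percent inhibition · Benchmarks – high control without enzyme, low control DMSO plus TDP2 · Repeats – singlicate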
UHRF1 binding – UHRF1 methylated DNA binding inhibitors, primary screen, counter-screen for MBD2 inhibitor project, biochemical, TR-FRET, human UHRF1, single concentration | E3 ubiquitin-protein ligase UHRF1 (Homo sapiens), Q96T88 | inhibition, % at 4.4 µM | 370,000 compounds, 0.75% hits | UHRF1 binding to methylated oligo | AID 687016, 2013; in the data active = inhibition above about 21%;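 also: UHRF1 SRA domain binding a hemimethylated CpG hairpin DNA probe; 0% = median of test compound wells and 100% = reference inhibitor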
MBD2 inh – inhibitors of MBD2 binding to methylated DNA, primary screen, biochemical, TR-FRET, DNA-binding domain, human; Methyl-CpG-binding domain protein 2 (Homo sapiens), Q9UBB5; MBD2 binding to methylated oligonucleotide; inhibition, % at 4.4 µM; 370,000 compounds, 0.31% hits; AID 686964, 2013; in the data active = inhibition above about 13%
Target sequence (Q9UBB5 whole entry, looked up, the tested form may be a part): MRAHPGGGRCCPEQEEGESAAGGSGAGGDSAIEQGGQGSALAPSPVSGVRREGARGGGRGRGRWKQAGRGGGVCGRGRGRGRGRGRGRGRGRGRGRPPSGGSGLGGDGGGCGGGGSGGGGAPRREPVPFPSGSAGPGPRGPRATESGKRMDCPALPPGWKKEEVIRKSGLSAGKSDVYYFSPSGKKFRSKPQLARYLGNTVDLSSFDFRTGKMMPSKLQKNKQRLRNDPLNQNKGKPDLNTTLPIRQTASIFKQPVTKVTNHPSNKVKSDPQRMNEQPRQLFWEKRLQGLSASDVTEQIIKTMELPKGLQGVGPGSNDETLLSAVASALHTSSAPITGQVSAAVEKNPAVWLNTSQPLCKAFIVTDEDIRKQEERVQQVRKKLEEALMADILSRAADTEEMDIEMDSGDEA
* marks the source's active call; other numbers are inactive results. Compounds with a hit are over-represented: about 1.6% of the library has one in this group of screens.

SMILES	LEDGF integ inh	TDP2 inh	UHRF1 binding	MBD2 inh
CN1CCC(CO)(Cc2ccccc2)CC1	1	8	22*	1
CCOc1cc(NC(=S)NCC2CCCO2)c(OCC)cc1NC(=O)c1ccccc1C (stereo not given)	1	5	47*	-1
O=C(CSc1nc2ncc(Cl)cc2[nH]1)NCCc1ccc(F)cc1	-8	-9	3	-2
COc1ccc(C(CNC(=O)c2ccc(NS(=O)(=O)c3ccc4c(c3)OCCO4)cc2)N(C)C)cc1 (stereo not given)	5	-3	21*	-1
C/C(=N\Nc1ncc(Cl)cc1Cl)c1ccc(C#N)cc1	6	-17	-1	-2
O=C(O)c1ccc(S(=O)(=O)/N=C2\C=C(Nc3ccccc3F)C(=O)c3ccccc32)cc1	60*	89*	7	-11
N#Cc1ccc(OCCCN2CCC(C(O)(c3ccccc3)c3ccccc3)CC2)cc1	-4	0	2	2
COc1c2c(cc3ccc(=O)oc13)CCO2	4	12	49*	-5
COc1ccc2c(CC(=O)OCC(=O)Nc3sc4c(c3C#N)CCC(C)C4)coc2c1 (stereo not given)	-3	2	41*	-1
O=C(O)c1ccc(N/N=C/c2ccc(-c3ccccc3)cc2)cc1	-2	-6	-1	-5
Cc1cc(C(=O)Nc2sc(C)c(C)c2C#N)no1	-1	-6	2	1
CCN(C)c1nc(C)nc2c1nnn2Cc1ccccc1	0	1	0	1
CSc1ccccc1NC(=O)Nc1ccccc1Cl	-2	7	0	2
COc1ccccc1OCCSc1nc2ccccc2n1CCC(=O)O	8	0	34*	11
Cc1cccc(C(=O)OC2CCOC2=O)c1C (stereo not given)	-2	6	-1	8
COC(=O)[C@]12CCCCC=C1N(CCC1=CCCCC1)C(=O)[C@H](CC(=O)NCc1cccc3ccccc13)C2	-2	-4	21*	6
NC(=O)COC(=O)CC1CC2CCC1C2 (stereo not given)	12	0	21*	2
c1ccc(COc2ccc(OCCCNC3CCCC3)cc2)cc1	8	-13	31*	9
Fc1ccc(Cn2ccc3ccc(-c4ccc5ccn(Cc6ccccc6)c5c4)cc32)cc1	3	5	-5	0
O=C(O)C1=C(C(=O)Nc2cc(C(F)(F)F)ccc2Cl)CCCC1	-3	4	29*	-1
O=C(CCS(=O)(=O)Cc1ccccc1)Nc1nc2c(s1)CCCC2	33*	-1	1	1
Cc1cccc(OCCCn2c(=O)oc3ccc(C)cc32)c1	12	0	25*	11
COc1ccccc1Sc1nc(-c2ccccc2)ncc1OC	4	4	48*	-3
Nc1ccc(/C=C/C(=O)c2ccco2)cc1	-1	7	-23	-15
Cc1ccc(S(=O)(=O)N2C[C@H]3N(C(=O)OC(C)C)N(C(=O)OC(C)C)C[C@H](OC(=O)NCc4ccccc4F)[C@@]3(O)C2)cc1	-3	-5	22*	7
SMILES	LEDGF integ inh	TDP2 inh	UHRF1 binding	MBD2 inh
CC(C)CNC(=O)OCc1cn(Cc2cccc(F)c2)nn1	1	4	1	0
Cc1ccc(NC(=O)N2CCCn3c(SCC(=O)c4ccccc4)nnc32)cc1	-2	-3	-3	-1
O=c1cc(-c2ccc(O)cc2)oc2cc(O)c([C@@H]3O[C@H](CO)[C@@H](O)[C@H](O)[C@H]3O)c(O)c12	3	-9	-7	1
COc1ccc(-n2c(N)c(C(=O)NCc3ccco3)sc2=S)cc1	-2	0	-1	-3
CC(=O)OC(C(=O)NC1CCCCC1)c1ccccc1Cl (stereo not given)	3	-14	6	3
C=C(C)CC(NCc1ccco1)c1ccc(OC)cc1 (stereo not given)	-1	6	-2	-1
CCCC(=O)C1=C(O)C(C(=O)OC)C(C)(C)CC1=N (stereo not given)	-2	-11	21*	-1
CC(C)NC(=O)c1ccc(CSCc2ccccc2Cl)o1	-3	5	25*	1
CC(C)C(=O)Nc1ccc(NC(=O)c2cccc3c(Br)cccc23)cc1	3	13	2	-3
CCOc1ccc(C(=O)NCC(C)C)cc1	2	3	0	-4
C=CCn1cc(F)c(=O)n(CC=C)c1=O	-5	-3	8	6
O=C(O)c1cccc(Nc2ncnc3ccc(Br)cc23)c1	5	2	0	1
CCC(Cc1ccccc1)NCc1c(C(=O)O)c(C)n(Cc2ccccc2)c1C (stereo not given)	-9	-10	30*	-1
CSc1ccccc1C(=O)NCc1ccccc1C	-5	-9	22*	4
CCOc1ccc(-n2c([S-])c(C(=O)Nc3ccc(S(=O)(=O)N4CCOCC4)cc3)[n+]3cc(C(N)=O)ccc23)cc1	-1	-8	-1	-2
COc1cccc(-c2cn(-c3cccc(C(F)(F)F)c3)c(=S)[nH]2)c1	5	6	1	-3
C=CCn1c(SCC(=O)NC2CCCC2)nnc1-c1ccncc1	5	-3	0	1
c1ccc(-c2ccc3nnnn3n2)cc1	-3	7	0	6
Cc1cccc2c1NC1(CCCC1)CC2C (stereo not given)	-1	4	22*	-3
CCCCCN(C(=O)COC(=O)Cc1c(C)nc2ccccc2c1C)c1c(N)n(CCCC)c(=O)[nH]c1=O	3	3	0	4
Cn1nc(-c2ccccc2)cc1NC(=O)Nc1ccc(C(C)(C)C)cc1	2	-2	29*	8
CC(C)(C)OC(=O)C[C@H]1C/C=C\C[C@@H](CC(=O)NCCO)C(=O)N[C@H](Cc2ccccc2)COC1=O	0	-2	-3	-6
Cc1ccc(S(=O)(=O)Nc2ccc3c4c(cccc24)CC3)c(C)c1	1	3	2	2
Cc1ccccc1N1CCN(C2CCCN(C(=O)CCN3CCCCC3=O)C2)CC1 (stereo not given)	4	-4	24*	1
COc1ccccc1/C=C/C=N/n1c(C)nnc1C	3	-6	68*	1
CCOC(=O)C1=CN(Cc2ccco2)S(=O)(=O)N(C)C1CC (stereo not given)	6	6	22*	2
CCc1cc(Cn2nc(-c3ccccc3)cc2C(=O)O)on1	1	-6	80*	3
CCCc1nc2ccc(C(=O)OC)cn2c1Cc1ccccc1C(F)(F)F	2	5	25*	11

High-throughput results as filed in PubChem BioAssay.
